The values that follow come from ChEMBL document CHEMBL4265975, “Synthesis, biological evaluation and molecular modeling of a novel series of fused 1,2,3-triazoles as potential anti-coronavirus agents” (Bioorg Med Chem Lett, 2018).

Data set [1] can be described thus: Selectivity index, ratio of MCC for HEL cells to EC50 for Herpes simplex virus 2 strain G infected in HEL cells. It counts as toxicity, cell-based. The conditions noted are these: human, read-out: Selectivity Index. The essentials: (§1)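 SI is MCC divided by EC50. […] MCC was measured in parallel on HEL cells seeded at 5 x 10^3 cells/well, as the lowest concentration causing microscopically visible alteration of cell morphology. The top concentration tested was 100 µM.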

The nature of data set [2]: Selectivity index, ratio of MCC for HEL cells to EC50 for Human coronavirus 229E infected in HEL cells. The conditions noted are these: read-out: Selectivity Index. It counts as toxicity, cell-based. The gist of the method:
as §1

The subject of data set [3] is Human alphaherpesvirus 1. Kind of data set: Antiviral activity against Herpes simplex virus 1 KOS infected in human HEL cells assessed as inhibition of virus-induced cytopathic effect after 3 days by microscopic method. It counts as functional, organism-based. To be noted: Human alphaherpesvirus 1, KOS, 72 h.
The subject of the next data set is Vaccinia virus. Kind of data set: Antiviral activity against Vaccinia virus infected in human HEL cells assessed as inhibition of virus-induced cytopathic effect after 3 days by microscopic method. Format: functional, organism-based. The conditions noted are these: Orthopoxvirus vaccinia, 72 h.
Data set [4] concerns Human alphaherpesvirus 1. Kind of data set: Antiviral activity against acyclovir-resistant TK-defecient Herpes simplex virus 1 KOS infected in human HEL cells assessed as inhibition of virus-induced cytopathic effect after 3 days by microscopic method. It counts as functional, organism-based. The conditions noted are these: Human alphaherpesvirus 1, KOS, 72 h. On the technique in general: Damage to the host cells serves as the signal in cytopathic effect assays.

Data set [5] is described as follows: Selectivity index, ratio of MCC for HEL cells to EC50 for Herpes simplex virus 1 KOS infected in HEL cells. It counts as toxicity, cell-based. To be noted: human, read-out: Selectivity Index. The essentials:
as §1

A further data set concerns Human coronavirus 229E. The data set can be described thus: Antiviral activity against Human coronavirus 229E infected in HEL cells assessed as reduction in virus-induced pathogenicity after 3 days by microscopic method. The conditions noted are these: 72 h. Format: functional, organism-based.
The nature of data set [6]: Selectivity index, ratio of MCC for HEL cells to EC50 for acyclovir-resistant TK-defecient Herpes simplex virus 1 KOS infected in HEL cells. Format: toxicity, cell-based. The conditions noted are these: human, read-out: Selectivity Index. The essentials: as §1
Data set [7] is described as follows: Selectivity index, ratio of MCC for HEL cells to EC50 for Human adenovirus 2 infected in HEL cells. Format: toxicity, cell-based. To be noted: read-out: Selectivity Index. The gist of the method:
as §1

In another data set the test system is Human alphaherpesvirus 2. Kind of data set: Antiviral activity against Human herpesvirus 2 strain G infected in human HEL cells assessed as inhibition of virus-induced cytopathic effect after 3 days by microscopic method. It counts as functional, organism-based. To be noted: Human alphaherpesvirus 2, strain G, 72 h.
Another data set concerns Human adenovirus 2. Kind of data set: Antiviral activity against Human adenovirus 2 infected in human HEL cells assessed as inhibition of virus-induced cytopathic effect after 3 days by microscopic method. The conditions noted are these: Human mastadenovirus C, 72 h. It counts as functional, organism-based. The gist of the method: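 HEL cells were infected with adenovirus 2 for 2 h. Residual virus was then removed and the cells were incubated with medium containing graded compound concentrations for 3 days at 37°C. Virus-induced cytopathogenicity was scored microscopically.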

Data set [8] is described as follows: Cytotoxicity against HEL cells assessed as alteration in cell morphology after 3 days by microscopic method. Format: cell-based. To be noted: human. The gist of the method:
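HEL cells were seeded at 5 x 10^3 cells/well and exposed to graded compound concentrations, up to 100 μM, in parallel with the antiviral assay. Cell morphology was examined by light microscopy. MCC is the minimum concentration causing a microscopically detectable alteration of normal cell morphology.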

The nature of data set [9]: Selectivity index, ratio of MCC for HEL cells to EC50 for Vaccinia virus infected in HEL cells. The conditions noted are these: human, read-out: Selectivity Index. It counts as toxicity, cell-based. The essentials: as §1

For orientation: EC50 means the concentration needed to bring the measured effect to its halfway point. In the case of `COc1ccc(CCn2nnc3c2CCN(c2ccc(C(F)(F)F)cc2)C3)cc1`, the selectivity ratio in data set [1], in [2], in data set [5], in data set [6], in [7] and in data set [9] was more than 8 throughout. In addition, the EC50 is more than 100 µM in the data set on Human alphaherpesvirus 1 [3]; more than 100 µM in the data set on Vaccinia virus; more than 100 µM with Human alphaherpesvirus 1 [4]; 8.9 µM with Human coronavirus 229E; more than 100 µM in the data set on Human alphaherpesvirus 2; more than 100 µM in the data set with Human adenovirus 2. Moreover, in [8], the MCC at 72 h was more than 100 µM.
In the case of `Fc1ccc(N2CCc3c(nnn3CC(c3ccccc3)c3ccccc3)C2)cc1`, the selectivity ratio in data set [1], in data set [2], in data set [5], in data set [6], in data set [7] and in data set [9] was more than 8 in each case. The EC50 in the data set with Human alphaherpesvirus 1 [3], in the data set on Vaccinia virus, in the data set on Human alphaherpesvirus 1 [4], in the data set on Human coronavirus 229E, in the data set on Human alphaherpesvirus 2 and in the data set on Human adenovirus 2 was more than 100 µM each time. In addition, in [8], the MCC at 72 h is not below 100 µM.
For `COc1cccc(CCn2nnc3c2CCN(c2ccc(C(F)(F)F)cc2)C3)c1`, the selectivity ratio in data set [1], in data set [2], in data set [5], in data set [6], in [7] and in data set [9] was more than 8 throughout. The concentration giving a half-maximal response (EC50) with Human alphaherpesvirus 1 [3] is more than 100 µM; with Vaccinia virus, more than 100 µM; in the data set on Human alphaherpesvirus 1 [4], more than 100 µM; in the data set on Human coronavirus 229E, more than 100 µM; with Human alphaherpesvirus 2 it was more than 100 µM; in the data set with Human adenovirus 2, 16 µM. Further, the MCC at 72 h in [8] is more than 100 µM.
As for `CCCCCCn1nnc2c1CCN(c1ccccc1)C2`, the selectivity ratio in [1], in data set [2], in data set [5], in data set [6], in data set [7] and in data set [9] was more than 8 each time. The EC50 in the data set with Human alphaherpesvirus 1 [3], with Vaccinia virus, in the data set with Human alphaherpesvirus 1 [4], in the data set with Human coronavirus 229E, with Human alphaherpesvirus 2 and with Human adenovirus 2 was more than 100 µM each time. Also, in data set [8], the MCC at 72 h is more than 100 µM.
